Values after ≈ are worked out from the molar mass of the structure shown. Values joined by “and” are separate entries in the source; they are usually repeats but may differ in a detail not shown here. Identical values can stand only once.
Columns and labels:
[1] = test system: SK-MEL-2; assay: Inhibitory concentration of compound for cytotoxicity against SK-MEL-2 human melanoma cells was determined; type: functional, cell-based
How it was run: (§1)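 MTT cytotoxicity assay on human cancer cell lines: A549 (lung), SK-OV-3 (ovarian), HCT15 (colon) and SK-MEL-2 (melanoma). Cells were incubated with compound for 3 days before the MTT read-out. Activity is reported as IC50 in μg/mL.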

[2] = test system: HCT-15; assay: Inhibitory concentration of compound for cytotoxicity against HCT15 human colon cells was determined; type: functional, cell-based; how it was run: as §1
[3] = test system: SK-OV-3; assay: Inhibitory concentration of compound for cytotoxicity against SK-OV-3 human ovarian cells was determined; type: functional, cell-based; how it was run: as §1
[4] = test system: A549; assay: Inhibitory concentration of compound for cytotoxicity against […] human lung cells was determined; type: functional, cell-based; how it was run: as §1
[5] = Toxicity by oral administration of single dose in mice; settings: mouse, in vivo
[6] = test system: Mus musculus; assay: In vivo mean survival time of L1210 leukemic BDF1 mice when compound (0.67 mmol/kg/day) was administered orally
[7] = test system: Mus musculus; assay: In vivo mean survival time of L1210 leukemic BDF1 mice when compound (0.016 mmol/kg/day) was administered orally
[8] = test system: Mus musculus; assay: In vivo mean survival time of L1210 leukemic BDF1 mice when compound (0.0032 mmol/kg/day) was administered orally
[9] = Toxicity by oral administration of single dose in mice for 21 days; settings: mouse, in vivo, 504 h
[10] = test system: Mus musculus; assay: Percent increase in life span of L1210 leukemic BDF1 mice when compound (0.15 nmol/kg/day) was administered intravenously; type: functional
[11] = test system: Mus musculus; assay: In vivo mean survival time of L1210 leukemic BDF1 mice when compound (0.23 nmol/kg/day) was administered intravenously; type: functional

Structure (SMILES)	IC50 [1] [µg/mL]	IC50 [2] [µg/mL]	IC50 [3] [µg/mL]	IC50 [4] [µg/mL]	LD50 [5] [mg/kg]	MST [6] [days]	MST [7] [days]	MST [8] [days]	LD50 [9] [mg/kg/day]	ILS [10]	MST [11]
C#CCOC(=O)Nc1nc(=O)n(C2O[C@H](C(=O)O)[C@@H](O)[C@H]2O)cc1F (stereo partly specified)	0.007 (≈ 0.0196 µM)	0.04 (≈ 0.112 µM)	0.005 (≈ 0.014 µM)	0.005 (≈ 0.014 µM)	12	–	–	–	–	–	–
CCCCCOC(=O)Nc1nc(=O)n(C2O[C@H](C(=O)O)[C@@H](O)[C@H]2O)cc1F (stereo partly specified)	0.03 (≈ 0.0771 µM)	0.12 (≈ 0.308 µM)	0.03 (≈ 0.0771 µM)	0.17 (≈ 0.437 µM)	–	11.3	–	–	–	–	–
O=C(Nc1nc(=O)n(C2O[C@H](C(=O)O)[C@@H](O)[C@H]2O)cc1F)Oc1ccccc1 (stereo partly specified)	0.1 (≈ 0.253 µM)	0.39 (≈ 0.987 µM)	0.12 (≈ 0.304 µM)	0.55 (≈ 1.39 µM)	–	–	–	–	–	–	–
O=C(Nc1nc(=O)n(C2O[C@H](C(=O)O)[C@@H](O)[C@H]2O)cc1F)OCc1ccccc1 (stereo partly specified)	0.1 (≈ 0.244 µM)	0.17 (≈ 0.415 µM)	0.07 (≈ 0.171 µM)	0.37 (≈ 0.904 µM)	–	–	–	–	–	–	–
CCOC(=O)Nc1nc(=O)n(C2O[C@H](C(=O)O)[C@@H](O)[C@H]2O)cc1F (stereo partly specified)	0.16 (≈ 0.461 µM)	0.47 (≈ 1.35 µM)	0.16 (≈ 0.461 µM)	0.49 (≈ 1.41 µM)	–	–	–	–	–	–	–
C=CCOC(=O)Nc1nc(=O)n(C2O[C@H](C(=O)O)[C@@H](O)[C@H]2O)cc1F (stereo partly specified)	0.008 (≈ 0.0223 µM)	0.032 (≈ 0.0891 µM)	0.008 (≈ 0.0223 µM)	0.04 (≈ 0.111 µM)	650	–	24.8	22.1	22	–	–
O=c1[nH]cc(F)c(=O)[nH]1 [FLUOROURACIL]	0.63 (≈ 4.84 µM)	0.11 (≈ 0.846 µM)	0.03 (≈ 0.231 µM)	0.26 (≈ 2 µM)	–	–	–	–	–	87.5% and 62.5%	16.5 days and 14.3 days

From ChEMBL document CHEMBL1135941, “Synthesis and biological activity of the new 5-fluorocytosine derivatives, 5'-deoxy-N-alkyloxycarbonyl-5-fluorocytosine-5'-carboxylic acid” (Bioorg Med Chem Lett, 2002)
